From ChEMBL document CHEMBL4376883, “Discovery and Optimization of Small Molecules Targeting the Protein-Protein Interaction of Heat Shock Protein 90 (Hsp90) and Cell Division Cycle 37 as Orally Active Inhibitors for the Treatment of Colorectal Cancer” (J Med Chem, 2020)

How the values were obtained:
HCT-116 [1] = experiment: Effect on total phosphorylated CDC37 expression in human HCT116 cells up to 10 uM measured after 24 hrs by Western blot analysis; format: ADME, cell-based; details: hct-116, 24 h
Method in brief: (§1)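 HCT116 cells treated with 0, 1, 5 or 10 µM for 24 h, or with 10 µM for 0, 4, 12, 24 or 48 h. Lysates separated by SDS-PAGE and blotted. Membranes blocked in 5% milk, primary antibodies overnight at 4 °C, HRP secondaries, chemiluminescent detection.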

[2] = Stability of the compound in mouse plasma assessed as parent compound remaining at 1 uM measured after 60 mins by LC-MS/MS analysis; format: ADME, cell-free; details: read-out: Stability
Method in brief: (§2)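 Compound diluted from 10 mM DMSO stock to 1 μM in mouse or human plasma and held at 37 °C in a water bath. Reactions were stopped with acetonitrile at 0, 10, 30, 60 and 90 min. Parent compound was quantified by LC-MS/MS as % remaining.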

Heat shock protein HSP90 = Heat shock protein HSP90 (Homo sapiens, UniProt P07900+P08238); experiment: Binding affinity to recombinant […] biotinylated-HSP90 N-terminal domain (9 to 236 residues) (unknown origin) expressed in Escherichia coli BL21 (DE3) by biolayer interferometry
Method in brief: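 Biotinylated Hsp90 (100 µg/mL) loaded onto streptavidin sensors prewetted 10 min in PBS with 0.05% BSA and 0.01% Tween 20. Analyte binding measured at 28 °C. Double reference subtraction applied; data fitted to a 1:1 model with K_D = K_off/K_on.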

[3] = Effect on HSP70 in human HCT116 cells at 10 uM measured up to 48 hrs by Western blot analysis; format: cell-based; method in brief: as §1
[4] = Apparent oral clearance in plasma of human HCT116 cells xenografted BALB/c mouse at 80 mg/kg administered as single dose by LC-MS/MS analysis; format: ADME, organism-based
Method in brief: (§3)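 Xenograft mice (n = 6 per group) received a single 80 mg/kg oral dose. Plasma and tumour were sampled over 0–24 h into heparinized tubes and analysed by LC-MS/MS.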

[5] = AUC (0 to infinity) in plasma of human HCT116 cells xenografted BALB/c mouse at 80 mg/kg, po administered as single dose by LC-MS/MS analysis; format: ADME, organism-based; parameters: dose 80 mg/kg, time infinity, route oral
Method in brief: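 Tumour-bearing mice (n = 6 per group) given one oral dose of 80 mg/kg. Blood and tumour collected into heparinized tubes at 0, 0.25, 0.5, 1, 2, 4, 8, 12 and 24 h. Plasma obtained by centrifugation at 3000 rpm for 10 min. Samples stored at -80 °C and quantified by LC-MS/MS.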

HCT-116 [6] = experiment: Effect on CDC37 expression in human HCT116 cells up to 10 uM measured after 24 hrs by Western blot analysis; format: cell-based; details: hct-116, 24 h; method in brief: as §1
[7] = Stability of the compound in human plasma assessed as parent compound remaining at 1 uM measured immediately by LC-MS/MS analysis; format: ADME, cell-free; details: read-out: Stability; method in brief: as §2
[8] = Half life in tumor of human HCT116 cells xenografted BALB/c mouse at 80 mg/kg, po administered as single dose by LC-MS/MS analysis; format: ADME, organism-based, Neoplasm
Method in brief: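 Single oral dose of 80 mg/kg given to BALB/c nude mice (n = 6 per group) carrying flank HCT116 xenografts. Blood and tumor were collected at 0, 0.25, 0.5, 1, 2, 4, 8, 12 and 24 h. Blood went into heparinized tubes and was spun at 3000 rpm for 10 min to give plasma. Samples were stored at -80 °C, then drug levels in plasma and tumor were measured by LC-MS/MS.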

[9] = Stability of the compound in mouse plasma assessed as parent compound remaining at 1 uM measured after 30 mins by LC-MS/MS analysis; format: ADME, cell-free; details: read-out: Stability; method in brief: as §2
HCT-116 [10] = experiment: Antiproliferative activity against human HCT116 cells measured after 72 hrs by CCK8 assay; format: functional, cell-based; details: HCT-116, 72 h
Method in brief: (§4)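 Cells grown in RPMI 1640 with 10% FBS at 37 °C, 5% CO2; STR-authenticated and mycoplasma-checked. Seeded at 3000-5000 cells/well and left 24 h. Serial compound dilutions added for 72 h, with matched DMSO as control. Viability read by CCK8 kit using the standard protocol. IC50 values derived from at least three parallel experiments.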

[11] = Permeability of the compound at pH 7.4 by PAMPA; format: ADME; details: read-out: permeability
Method in brief: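 Permeability coefficient (Pe) was measured at pH 7.4 by double-sink PAMPA.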

L02 = experiment: Cytotoxicity against human L02 cells measured after 72 hrs by CCK8 assay; format: functional, cell-based; details: L02, 72 h; method in brief: as §4
Glucocorticoid receptor [12] = target: T1, Glucocorticoid receptor (Homo sapiens, UniProt P04150); experiment: Effect on glucocorticoid receptor phosphorylation in human HCT116 cells at 10 uM measured up to 48 hrs by Western blot analysis; format: ADME, cell-based; method in brief: as §1
T1 sequence (P04150 whole entry): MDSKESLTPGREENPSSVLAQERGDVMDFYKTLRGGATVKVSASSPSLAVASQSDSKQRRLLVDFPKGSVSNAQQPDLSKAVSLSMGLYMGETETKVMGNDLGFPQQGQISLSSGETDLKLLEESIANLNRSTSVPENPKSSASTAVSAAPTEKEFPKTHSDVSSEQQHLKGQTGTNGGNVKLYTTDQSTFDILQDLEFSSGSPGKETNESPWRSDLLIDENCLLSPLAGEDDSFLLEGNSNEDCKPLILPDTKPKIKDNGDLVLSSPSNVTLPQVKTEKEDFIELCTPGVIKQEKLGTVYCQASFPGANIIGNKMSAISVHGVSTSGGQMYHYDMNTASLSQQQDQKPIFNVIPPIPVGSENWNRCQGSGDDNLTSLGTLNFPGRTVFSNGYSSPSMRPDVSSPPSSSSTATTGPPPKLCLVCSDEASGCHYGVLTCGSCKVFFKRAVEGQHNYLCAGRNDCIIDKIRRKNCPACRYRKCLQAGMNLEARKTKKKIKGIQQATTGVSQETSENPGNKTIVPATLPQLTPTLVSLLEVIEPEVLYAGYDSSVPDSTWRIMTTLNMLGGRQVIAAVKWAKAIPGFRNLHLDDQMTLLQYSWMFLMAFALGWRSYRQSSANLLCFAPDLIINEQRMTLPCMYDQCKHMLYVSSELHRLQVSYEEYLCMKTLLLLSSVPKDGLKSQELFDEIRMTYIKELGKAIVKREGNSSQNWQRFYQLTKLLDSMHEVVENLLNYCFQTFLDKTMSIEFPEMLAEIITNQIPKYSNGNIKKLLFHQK

[13] = Apparent oral clearance in tumor of human HCT116 cells xenografted BALB/c mouse at 80 mg/kg administered as single dose by LC-MS/MS analysis; format: ADME, organism-based, Neoplasm; method in brief: as §3
HCT-116 [14] = experiment: Effect on HSP90 expression in human HCT116 cells at 10 uM measured up to 48 hrs by Western blot analysis; format: cell-based; details: hct-116, 48 h; method in brief: as §1
HCT-116 [15] = experiment: Effect on total phosphorylated CDC37 expression in human HCT116 cells at 10 uM measured up to 48 hrs by Western blot analysis; format: ADME, cell-based; details: hct-116, 48 h; method in brief: as §1
Glucocorticoid receptor [16] = target: T1, Glucocorticoid receptor; experiment: Effect on glucocorticoid receptor in human HCT116 cells up to 10 uM measured after 24 hrs by Western blot analysis; format: ADME, cell-based; method in brief: as §1

In the case of `Cc1cc(C)c(S(=O)(=O)N(CC(=O)O)c2ccc(Nc3ccnc(N4CCNCC4)n3)cc2)c(C)c1`, the Activity (HCT-116 [1]) is reported as “Non-Toxic”, the remaining at 1 h, 1 µM [2] is reported as 101% and the Kd (Heat shock protein HSP90) is reported as 500 nM. The Activity [3] was “Non-Toxic”, the CL/F [4] was 3.11 mL/min/kg and the AUC(0-inf) [5] was 536 µg·h/mL. For the same compound, the Activity (HCT-116 [6]) was “Non-Toxic”, the remaining at 0 min, 1 µM [7] was 100% and the half-life [8] was 4.66 h. For the same compound, the remaining at 0.5 h, 1 µM [9] was 102%, the IC50 (HCT-116 [10]) was 1730 nM and the Papp [11] was 104 ×10⁻⁶ cm/s. For the same compound, the IC50 (L02) was greater than 50000 nM, the Activity (Glucocorticoid receptor [12]) was “Non-Toxic” and the CL/F [13] was 9.93 mL/min/kg. For the same compound, the Activity (HCT-116 [14]) was “Non-Toxic”, the Activity (HCT-116 [15]) was “Non-Toxic” and the Activity (Glucocorticoid receptor [16]) was “Non-Toxic”.
